The source made the active and inactive calls.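 How the source made its calls, unless noted: active means fluorescence slope after compound addition differing from the mean of all screened samples at 99.7% confidence, in either direction; inactive means the rest.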
Experiments:
[1] = inhibitors of TNFa-induced NFkB p65 translocation, primary screen, imaging, HUVEC, MLSMR starter and 10KST1 sets (AID 438;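 active means inhibition above 20% together with a positive visual image hit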;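 further: compound added about 3h40 before a 20 min TNFalpha stimulation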;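 on inhibition: signal is the nuclear over cytoplasmic p65 intensity ratio per well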); settings: HUVEC TNFa-induced p65 nuclear translocation; cell count: measured here: nuclei count (cytotoxicity indicator), at 2.08 µM; inhibition: at 2 µM, stronger effect = higher value, 0% TNFa-plus-vehicle, 100% no-TNFa wells
[2] = endothelial E-selectin expression blockers – imaging, HUVEC, immunofluorescence, MLSMR starter and 10KST1 sets, primary screen (AID 487;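 active means visually confirmed hit in the image check and inhibition above 20%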;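 on inhibition: signal is fraction of cell area covered by stained E-selectin grains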;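 on nuclei count: 100% = median nuclei count of all wells on the same plate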); settings: HUVEC TNFalpha-induced E-selectin immunofluorescence imaging, at 2 µM; inhibition: stronger effect = higher value; nuclei count: measured here: cell number, toxicity
[3] = Primary imaging screen for DUSP6 inhibitors that restore phospho-Erk in transfected HeLa cells, chemical complementation (AID 609;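 active means compounds giving at least 50% inhibition in the cell-based MKP-3 phosphatase rescue imaging test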;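 on inhibition: phospho-Erk level distribution per well compared with pooled transfected vehicle control wells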); settings: HeLa MKP-3 transfected, phospho-Erk imaging KS statistic, at 10 µM, cells stimulated with TPA for 15 min
[4] = molecular target: Dual specificity protein phosphatase 6 (Homo sapiens) (UniProt Q16828); test: as above; settings: HeLa MKP-3 transfected, phospho-Erk imaging KS statistic; at 10 µM; stronger effect = higher value; cells stimulated with TPA for 15 min
Sequence of Dual specificity protein phosphatase 6 (Homo sapiens) (Q16828 whole entry, looked up): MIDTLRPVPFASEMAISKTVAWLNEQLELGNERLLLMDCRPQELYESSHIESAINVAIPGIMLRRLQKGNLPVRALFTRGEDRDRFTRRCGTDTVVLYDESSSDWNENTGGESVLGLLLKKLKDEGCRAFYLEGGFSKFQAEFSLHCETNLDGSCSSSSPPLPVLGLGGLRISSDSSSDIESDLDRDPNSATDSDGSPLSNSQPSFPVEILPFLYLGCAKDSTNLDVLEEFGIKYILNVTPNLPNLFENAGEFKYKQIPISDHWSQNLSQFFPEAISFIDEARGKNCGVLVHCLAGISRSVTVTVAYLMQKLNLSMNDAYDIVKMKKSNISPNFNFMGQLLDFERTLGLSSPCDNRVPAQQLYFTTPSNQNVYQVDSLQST

[5] = molecular target: Voltage-gated potassium channel subunit beta-2 (Rattus norvegicus) (UniProt P62483); test: inhibitors of rat Kvbeta2 reductase activity – biochemical, NADPH fluorescence, primary screen (AID 622;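 active means fluorescence slope higher than the sample average by over 3 SD, cut at about -0.22 in these data, passing the limit was not always enough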;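 further: slope of raw intensity against log time taken from 70 to 1610 s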); settings: recombinant KvBeta, 4-cyanobenzaldehyde reduction, at 10 µM, stronger effect = higher value
Sequence of Voltage-gated potassium channel subunit beta-2 (Rattus norvegicus) (P62483 whole entry, looked up): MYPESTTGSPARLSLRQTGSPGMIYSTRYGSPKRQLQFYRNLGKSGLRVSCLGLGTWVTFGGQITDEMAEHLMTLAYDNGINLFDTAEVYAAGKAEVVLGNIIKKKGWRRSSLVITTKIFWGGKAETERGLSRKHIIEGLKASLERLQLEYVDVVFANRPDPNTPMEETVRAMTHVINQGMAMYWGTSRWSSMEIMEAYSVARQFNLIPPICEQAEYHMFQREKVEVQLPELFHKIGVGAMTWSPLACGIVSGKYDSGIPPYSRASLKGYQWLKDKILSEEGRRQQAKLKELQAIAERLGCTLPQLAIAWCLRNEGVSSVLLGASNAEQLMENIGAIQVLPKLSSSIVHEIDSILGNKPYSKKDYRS

[6] = molecular target: Voltage-gated potassium channel subunit beta-2 (Rattus norvegicus) (UniProt P62483); test: enhancers of rat Kvbeta2 NADPH turnover – biochemical, NADPH fluorescence, primary screen (AID 623;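 active means NADPH fluorescence slope more negative than the mean of all samples by about 3 SD, 99.7% confidence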;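 further: fluorescence intensity change per second fitted from 20 to 320 s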); settings: Recombinant KvBeta, NADPH fluorescence decrease slope, 10 min; at 10 µM; stronger effect = lower value
[7] = molecular target: Alpha-2C adrenergic receptor (Homo sapiens) (UniProt P18825); test: compounds altering alpha2C-coupled GIRK flux – cell-based, HEK293 alpha2C/GIRK1/2, thallium flux, primary screen (AID 624); settings: thallium flux BTC fluorescence, at 10 µM, actives lie on both sides;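 further: slope of fluorescence ratio to pre-addition baseline per second over 15 to 24 s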
Sequence of Alpha-2C adrenergic receptor (Homo sapiens) (P18825 whole entry, looked up): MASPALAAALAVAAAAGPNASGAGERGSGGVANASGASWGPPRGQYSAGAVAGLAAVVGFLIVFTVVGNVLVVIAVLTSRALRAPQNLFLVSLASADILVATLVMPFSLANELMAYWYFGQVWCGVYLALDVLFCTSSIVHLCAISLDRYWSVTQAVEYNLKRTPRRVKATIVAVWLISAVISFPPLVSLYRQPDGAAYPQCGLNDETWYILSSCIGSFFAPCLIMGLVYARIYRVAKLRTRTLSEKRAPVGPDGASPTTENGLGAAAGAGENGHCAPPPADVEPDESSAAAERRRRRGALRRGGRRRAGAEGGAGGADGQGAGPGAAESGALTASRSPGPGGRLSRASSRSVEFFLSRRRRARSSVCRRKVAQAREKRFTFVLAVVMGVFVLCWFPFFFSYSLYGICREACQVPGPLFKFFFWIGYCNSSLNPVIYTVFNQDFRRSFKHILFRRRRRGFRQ

[8] = inhibitors of larval lipid processing in zebrafish, primary screen, whole organism, PED6 fluorescence, gall bladder and intestine (AID 686;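 active means a full or partial loss of lipid-probe fluorescence in the fish gall bladder, intestine or both, judged by eye; inactive means no fluorescence loss, or compound toxic to the fish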;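 further: larvae 5 to 7 days old with five fish per well; signal comes from phospholipase A2 cleavage of quenched PED6 carried via bile; overnight exposure to compound and PED6 before scoring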); settings: Zebrafish larvae PED6 lipid processing, fluorescence scoring; screened at 20 µM (by protocol)
How it was run: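 Doses: 20 µM single dose. Test system: live zebrafish larvae aged 5-7 days, whole organism. Quantity: five larvae per well. Measured by: By-eye fluorescence microscopy. Reagent: ingested quenched lipid PED6 at 100 nM. Read-out: visual per-well fluorescence inhibition score. Times: overnight exposure of larvae to compound plus PED6.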

[9] = loss of swimming-algae plug formation – whole organism, Chlamydomonas reinhardtii, WT vs cilia-less mutant, absorbance, 96-well, primary screen (AID 463189;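 active means inhibition at or above 50% relative to wild type and mutant plate controls; inactive means inhibition below 50%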;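 further: 0% = wild type cc124 cells in DMSO and 100% = ciliumless bld1 mutant cells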); settings: Chlamydomonas reinhardtii gravitaxis, OD600 absorbance, 2 days; at 10 µM; stronger effect = higher value
[10] = measured here: cell density z-score
[11] = measured here: nuclear c-Myc green intensity z-score
[12] = measured here: nuclear pErk red intensity z-score, stronger effect = higher value

| Structure (SMILES) | cell count [1] | inhibition [1] | inhibition [2] | nuclei count [2] [%] | z-score [3, 10] | z-score [3, 11] | z-score [3, 12] | inhibition [4] | fluorescence slope [5] | NADPH fluorescence slope [6] | slope [7] | outcome [8] | inhibition [9] |
| --- | --- | --- | --- | --- | --- | --- | --- | --- | --- | --- | --- | --- | --- |
| CCOc1nc(SC(C(C)=O)C(=O)Nc2ccccc2)nc(N(C)C)n1 (centres undefined) | 302 | -20.6% (inactive) | 10.9% (inactive) | 91.5 | 0.486 | -0.655 | -1.33 | 10.5% (inactive) | -0.456 (inactive) | -9.6e-06 (inactive) | 0.00845 (inactive) | inactive | -7.41% (inactive) |
| CCCCNC(=O)c1c(N)n(/N=C/c2cccnc2)c2nc3ccccc3nc12 | 474 | 4.9% (inactive) | -130% (inactive) | 139 | 1.68 | -0.352 | 0.256 | 24.5% (inactive) | -0.456 (inactive) | 5.4e-07 (inactive) | 0.0052 (inactive) | inactive | 29% (inactive) |
| CCc1[nH]nc2c1C(c1ccc(Br)s1)C(C#N)=C(N)O2 (centres undefined) | 504 | -7.7% (inactive) | -85.9% (inactive) | 152 | -0.154 | 1.13 | -0.858 | -8.27% (inactive) | -0.312 (inactive) | 1.7e-05 (inactive) | 0.00536 (inactive) | inactive | 15.9% (inactive) |
| CC/C(=N\O)c1ccc(OC)c(OC)c1 | 328 | -13.3% (inactive) | -106% (inactive) | 159 | -0.778 | -1.02 | 1.01 | 1.75% (inactive) | -0.423 (inactive) | -0.000183 (inactive) | 0.00545 (inactive) | inactive | 13.3% (inactive) |
| CC1CC(C(F)(F)F)n2ncnc2N1 (centres undefined) | 503 | -3.5% (inactive) | -41.5% (inactive) | 134 | -0.241 | 0.0915 | -0.288 | 13.2% (inactive) | -0.523 (inactive) | -4.4e-05 (inactive) | 0.00582 (inactive) | inactive | 39.7% (inactive) |
| Cn1c(=NCC(O)COc2ccccc2)sc2ccccc21 (centres undefined) | 482 | 7.1% (inactive) | -85.2% (inactive) | 167 | 0.424 | -0.57 | 0.805 | -8.95% (inactive) | -0.367 (inactive) | -3.8e-05 (inactive) | 0.00465 (inactive) | inactive | 16.2% (inactive) |
| O=C1CCc2nc3ccccc3c(=O)n2N1 | 452 | -12.6% (inactive) | 21.9% (inactive) | 104 | -0.985 | 0.704 | -0.802 | 11.9% (inactive) | -0.488 (inactive) | -4.1e-05 (inactive) | 0.00483 (inactive) | inactive | 23.6% (inactive) |
| Cc1cc(=O)[nH]c(SCC(=O)c2ccccc2)c1C#N | 391 | -0.9% (inactive) | 1.9% (inactive) | 168 | 2.74 | -1.01 | -0.58 | 13.4% (inactive) | -0.41 (inactive) | -0.000133 (inactive) | 0.00479 (inactive) | inactive | -2.65% (inactive) |
| c1coc(-c2nnc3sc(-c4cccs4)nn23)c1 | 471 | 2.8% (inactive) | -41.9% (inactive) | 132 | -1.75 | 0.838 | 2.17 | -13.3% (inactive) | -0.459 (inactive) | 9.9e-06 (inactive) | 0.00352 (inactive) | active; weak signal in gallbladder and intestine | 3.53% (inactive) |
| CC(=O)N=C(N)Sc1nc2ccccc2[nH]1 | 570 | -2.8% (inactive) | -55% (inactive) | 161 | -0.578 | 0.85 | 0.434 | 22.1% (inactive) | -0.462 (inactive) | -0.000171 (inactive) | 0.00501 (inactive) | inactive | 4.16% (inactive) |
| CCOC(=O)CC1=C(C(=O)OCC)C(c2cc(OC)c(OC)cc2OC)C(C#N)=C(N)O1 (centres undefined) | 433 | -10% (inactive) | -66.1% (inactive) | 106 | 1.93 | -1.51 | -0.137 | -8.27% (inactive) | -0.345 (inactive) | 6.8e-06 (inactive) | 0.00515 (inactive) | inactive | 15.6% (inactive) |
| CC(C)Cc1nc(N2CCN(C(=O)C(C)C)CC2)c(C#N)c2c1CCC2 | 541 | 1% (inactive) | -148% (inactive) | 141 | -1.27 | 0.114 | 1.85 | -3.5% (inactive) | -0.499 (inactive) | -3.3e-05 (inactive) | 0.00462 (inactive) | inactive | 5.12% (inactive) |
| Fc1ccc2[nH]c3c(N4CCN(C5CCCCC5)CC4)ncnc3c2c1 | 501 | -4.2% (inactive) | -68.6% (inactive) | 153 | -1.35 | 0.234 | 1.42 | -6.48% (inactive) | -0.152 (inactive) | -1.9e-06 (inactive) | 0.00383 (inactive) | inactive | 128% (active) |

Source: PubChem BioAssay
